Assay results taken from paper PMC4876928 (Clinical cancer research : an official journal of the …, 2016).

Columns and labels:
[1] = test system: tumor glucose uptake (FDG-PET); assay: FDG-PET tumor uptake; assay type: in vivo, human
Procedure, shortened: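 Patients with advanced solid tumours received oral test compound once daily. FDG-PET/CT scans were taken at baseline and 1-4 h after dosing on days 22 and 55. Scans were centrally assessed by EORTC criteria, with SUVmax change as the measure. PIK3CA hotspot mutations in archival FFPE tumour DNA were typed by DxS allele-specific PCR, qRT-PCR or Sanger sequencing.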

advanced solid tumors = assay: Tumor response by RECIST v1.0 / modified RECIST; assay type: in vivo, human
mTOR kinase = settings: read-out: inhibition constant (Ki) mTOR kinase; cited from earlier work
[2] = test system: xenograft cancer models with PI3K-mutant, PTEN-null, and KRAS-mutant cell lines; settings: multiple xenograft models; cited from earlier work
[3] = in vitro; weakly basic molecule; cited from earlier work

SMILES: Cc1c(CN2CCN(C(=O)[C@H](C)O)CC2)sc2c(N3CCOCC3)nc(-c3cnc(N)nc3)nc12 [apitolisib]
- patients with PIK3CA mutations with more than 25% mean decrease in SUVmax ([1]; 40 mg QD): 9/12
- patients with decrease in FDG-PET uptake of >25% ([1]; 40 mg QD (21/32)): 66%
- PIK3CA mutation patients with FDG-PET response ([1]; all dose cohorts (10 out of 14)): 71%
- Median time on study (advanced solid tumors; 40 mg 28/28): 2.9 months
- stable disease with tumor regression (advanced solid tumors; 40 mg 28/28): 20 patients
- time on study, range (advanced solid tumors; 40 mg 28/28): 1-21.2 months
- PRs (advanced solid tumors; 40 mg 28/28, 49 RECIST evaluable patients): Five
- PD as best radiological response (advanced solid tumors; 14 evaluable patients with PIK3CA mutations, 40 mg 28/28): 3
- PRs as best radiological response (advanced solid tumors; 14 evaluable patients with PIK3CA mutations, 40 mg 28/28, 1 confirmed): 3
- PR rate in MPM patients (advanced solid tumors; MPM): 12%
- Median time on study (advanced solid tumors; MPM, 30 mg 28/28): 4 months
- time on study, range (advanced solid tumors; MPM, 30 mg 28/28): 0.5-38.9 months
- patients on study for more than 6 months (advanced solid tumors; MPM, 30 mg 28/28 (8 patients)): 30%
- partial response rate (advanced solid tumors; RP2D 40 mg QD): 10.2%
- dose from which anti-tumor activity was apparent (advanced solid tumors; in vivo): 8 mg
- response rate with enrichment for PIK3CA mutations (advanced solid tumors; in vivo): 18.8%
- single agent response rate (advanced solid tumors; in vivo): 10-19%
- time on apitolisib (advanced solid tumors; one patient, metastatic clear cell ovarian cancer, 40 mg 28/28): 282 days
- maximal tumor shrinkage, change from baseline (advanced solid tumors; one patient, metastatic clear cell ovarian cancer, E545K PIK3CA, 40 mg 28/28): −48.3%
- patients continuing on study for over 12 months (advanced solid tumors; stage 1 (3 patients)): 5%
- partial responses (PR) (advanced solid tumors; stage 1, among 56 patients): 4
- confirmed responses (advanced solid tumors; stage 1, 32 mg QD 21/28 and 50 mg QD 21/28): 2
- Ki (mTOR kinase): 17.3 nM
- Tumor growth inhibition [2]: Tumor growth inhibition has been demonstrated
- drug solubility [3]: pH-dependent drug solubility
